Data set [1] relates to DU-145. The data set is described as follows: Cytotoxicity against human DU145 cells after 48 hrs by MTT assay. It is filed as functional, cell-based. Conditions: DU-145, 48 h. On the technique in general: Tetrazolium assays rely on reduction of a dye to a coloured formazan, in cell work by metabolically active cells.
A short description of data set [2]: Cytotoxicity against human RWPE1 cells after 48 hrs by MTT assay. It is filed as cell-based. Conditions: RWPE-1, 48 h.
Data set [3] has as its system LNCaP. The data set is described as follows: Cytotoxicity against human LNCAP cells after 48 hrs by MTT assay. It is filed as functional, cell-based.
The nature of data set [4]: Cytotoxicity against human HGC cells after 48 hrs by MTT assay. It is filed as functional, cell-based.
Data set [5] concerns MDA-MB-231. The data set is described as follows: Cytotoxicity against human MDA-MB-231 cells after 48 hrs by MTT assay. Conditions: MDA-MB-231, 48 h. It is filed as functional, cell-based.
Data set [6] relates to A549. The data set is described as follows: Cytotoxicity against human A549 cells at 100 uM after 48 hrs by MTT assay. It is filed as functional, cell-based.
Data set [7] concerns LNCaP. The data set is described as follows: Cytotoxicity against human LNCAP cells at 100 uM after 48 hrs by MTT assay. It is filed as functional, cell-based.
For data set [8], the system named is HGC. The data set is described as follows: Cytotoxicity against human HGC cells at 100 uM after 48 hrs by MTT assay. It is filed as functional, cell-based.
The test system of data set [9] is MDA-MB-231. The data set is described as follows: Cytotoxicity against human MDA-MB-231 cells at 100 uM after 48 hrs by MTT assay. It is filed as functional, cell-based.
Data set [10] relates to DU-145. The data set is described as follows: Cytotoxicity against human DU145 cells at 100 uM after 48 hrs by MTT assay. The class given is functional, cell-based.
The nature of data set [11]: Cytotoxicity against human RWPE1 cells at 100 uM after 48 hrs by MTT assay. The class given is cell-based. As to conditions: rwpe-1, 48 h.
The subject of data set [12] is A549. The data set is described as follows: Cytotoxicity against human A549 cells after 48 hrs by MTT assay. It is filed as functional, cell-based. As to conditions: A549, 48 h.
The nature of data set [13]: Therapeutic index, ratio of IC50 for human RWPE1 cells to IC50 for human DU145 cells. As to conditions: RWPE1 cells versus DU145 cells, read-out: Ratio IC50. It is filed as cell-based. The procedure, abridged: (§1)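 Selectivity expressed as the fold by which the IC50 in normal prostate epithelial RWPE-1 cells exceeds the IC50 in the prostate cancer line (DU-145 or LNCaP).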

A short description of data set [14]: Therapeutic index, ratio of IC50 for human RWPE1 cells to IC50 for human LNCAP cells. It is filed as cell-based. As to conditions: RWPE1 cells versus LNCAP cells, read-out: Ratio IC50. The procedure, abridged:
as §1

Calls of active or inactive are those of the source. No cut-off for these calls is given here.

Turning to `COc1cc([C@@H]2c3cc4c(cc3[C@@H](NC(=S)Nc3ccccc3F)[C@H]3COC(=O)[C@H]23)OCO4)cc(OC)c1OC`, the half-inhibitory concentration (IC50) in data set [1] is 63.3 µM; in data set [2] it was > 100 µM; in data set [3], > 100 µM; in [4], 22.4 µM; in data set [5], > 100 µM. Further, the outcome in data set [6] was inactive.

Take `COc1cc([C@@H]2c3cc4c(cc3[C@@H](NC(=S)Nc3cccc(F)c3)[C@H]3COC(=O)[C@H]23)OCO4)cc(OC)c1OC`: the outcome in data set [7], in [8], in [9], in [6] and in data set [10] was inactive. Besides, the Activity entry in [11] is listed as “Non-toxic”.

For `COc1cc([C@@H]2c3cc4c(cc3[C@@H](NC(=S)Nc3cccc(C(F)(F)F)c3)[C@H]3COC(=O)[C@H]23)OCO4)cc(OC)c1OC`, the IC50 was 21 µM in [1]; > 100 µM in data set [2]; 22.2 µM in [3]; 12.9 µM in data set [4]; 17.9 µM in data set [5]. The result in [6] was inactive.

Take `COc1cc([C@@H]2c3cc4c(cc3[C@@H](NC(=S)Nc3ccc(C(C)C)cc3)[C@H]3COC(=O)[C@H]23)OCO4)cc(OC)c1OC`: the IC50 in data set [12] is 62 µM; in [1] it was 59.9 µM; in [2] it was > 100 µM; in data set [3], 84.8 µM; in [4], > 100 µM; in data set [5], > 100 µM.

On to `COc1cc([C@@H]2c3cc4c(cc3[C@@H](NC(=S)Nc3ccccc3C(F)(F)F)[C@H]3COC(=O)[C@H]23)OCO4)cc(OC)c1OC`, for which the IC50 in data set [12] was > 100 µM; in [1], 2.34 µM; in data set [2], 44.5 µM; in data set [3] it was 12.9 µM; in data set [4], 86 µM; in data set [5], 85.7 µM. For the same compound, the selectivity ratio in data set [13] is 19; in data set [14], 3.4.

With `COc1cc([C@@H]2c3cc4c(cc3[C@@H](NC(=S)Nc3c(C)cc(C)cc3C)[C@H]3COC(=O)[C@H]23)OCO4)cc(OC)c1OC`, the IC50 came out at 10.6 µM in data set [1]; 71.7 µM in [2]; 39.8 µM in data set [3]; 60.3 µM in data set [4]; 19.4 µM in [5]. For the same compound, the results for the selectivity ratio in data set [13] and in data set [14] were 6.8 and 1.8, respectively. Also, the outcome in [6] was inactive.

On to `COc1cc(NC(=S)N[C@@H]2c3cc4c(cc3[C@@H](c3cc(OC)c(OC)c(OC)c3)[C@H]3C(=O)OC[C@@H]32)OCO4)ccc1[N+](=O)[O-]`, for which the outcome in data set [7], in data set [8], in data set [9], in [6] and in [10] was inactive. The Activity result in [11] is recorded as “Non-toxic”.

Regarding `COc1ccc(NC(=S)N[C@@H]2c3cc4c(cc3[C@@H](c3cc(OC)c(OC)c(OC)c3)[C@H]3C(=O)OC[C@@H]32)OCO4)c(OC)c1`, the result in data set [7], in data set [8], in data set [9], in [6] and in [10] was inactive. For the same compound, the Activity result in data set [11] is reported as “Non-toxic”.

As for `COc1cc([C@@H]2c3cc4c(cc3[C@@H](NC(=S)Nc3ccc(Cl)c(Cl)c3)[C@H]3COC(=O)[C@H]23)OCO4)cc(OC)c1OC`, the IC50 is 14.1 µM in data set [1]; > 100 µM in data set [2]; 20 µM in data set [3]; 86.1 µM in [4]; 11.9 µM in data set [5]. Besides, in data set [6], the result was inactive.

For `COc1ccc(OC)c(NC(=S)N[C@@H]2c3cc4c(cc3[C@@H](c3cc(OC)c(OC)c(OC)c3)[C@H]3C(=O)OC[C@@H]32)OCO4)c1`, the outcome in data set [7], in data set [8], in [9], in data set [6] and in data set [10] was inactive. Further, the Activity entry in [11] is recorded as “Non-toxic”.

For the compound `COc1ccc(NC(=S)N[C@@H]2c3cc4c(cc3[C@@H](c3cc(OC)c(OC)c(OC)c3)[C@H]3C(=O)OC[C@@H]32)OCO4)cc1OC`, the IC50 in [12] was 65.5 µM; in [1], 58.8 µM; in data set [2] it was > 100 µM; in data set [3] it was > 100 µM; in data set [4], 23.7 µM; in data set [5], > 100 µM.

For `COc1cc([C@@H]2c3cc4c(cc3[C@@H](NC(=S)Nc3ccc(C#N)cc3)[C@H]3COC(=O)[C@H]23)OCO4)cc(OC)c1OC`, the result in data set [7], in data set [8], in data set [9], in data set [6] and in data set [10] was inactive.

Take `COc1cc([N+](=O)[O-])ccc1NC(=S)N[C@@H]1c2cc3c(cc2[C@@H](c2cc(OC)c(OC)c(OC)c2)[C@H]2C(=O)OC[C@@H]21)OCO3`: the result in data set [7], in data set [8], in [9], in data set [6] and in [10] was inactive. In [11], the Activity result is “Non-toxic”.

Turning to `COc1cc([C@@H]2c3cc4c(cc3[C@@H](NC(=S)Nc3ccc([N+](=O)[O-])cc3)[C@H]3COC(=O)[C@H]23)OCO4)cc(OC)c1OC`, the half-inhibitory concentration (IC50) in data set [12] came out at 44 µM; in data set [1], 7.89 µM; in data set [2], 56.7 µM; in [3] it was 53.1 µM; in [4] it was 69.6 µM; in data set [5] it was 31.8 µM. Moreover, the selectivity ratio in [13] worked out at 7.2.

In the case of `COc1cc([C@@H]2c3cc4c(cc3[C@H](O)[C@H]3COC(=O)[C@H]23)OCO4)cc(OC)c1OC` [PODOFILOX], half-maximal inhibition in data set [12] (IC50) was put at 129 µM.

On to `COc1cc([C@@H]2c3cc4c(cc3[C@@H](NC(=S)Nc3ccc(OCc5ccccc5)cc3)[C@H]3COC(=O)[C@H]23)OCO4)cc(OC)c1OC`, for which the outcome in data set [7], in [8], in [9], in data set [6] and in [10] was inactive. Besides, in [11], the Activity entry was “Non-toxic”.

`COc1cc(NC(=S)N[C@@H]2c3cc4c(cc3[C@@H](c3cc(OC)c(OC)c(OC)c3)[C@H]3C(=O)OC[C@@H]32)OCO4)cc(OC)c1`: the result in data set [7], in data set [8], in data set [9], in [6] and in data set [10] was inactive. Moreover, the Activity entry in [11] is reported as “Non-toxic”.

In the case of `COc1cc([C@@H]2c3cc4c(cc3[C@@H](NC(=S)Nc3ccc(F)cc3)[C@H]3COC(=O)[C@H]23)OCO4)cc(OC)c1OC`, the outcome in [7], in data set [8], in [9], in [6] and in data set [10] was inactive. Besides, the Activity result in data set [11] is listed as “Non-toxic”.

One may read the IC50 as the concentration at which inhibition is half-maximal. A high value points to weaker potency.

These data come from ChEMBL document CHEMBL3616464, “One-pot synthesis of podophyllotoxin-thiourea congeners by employing NH₂SO₃H/NaI: Anticancer activity, DNA topoisomerase-II inhibition, and apoptosis inducing agents” (Bioorg Med Chem Lett, 2015).
